Screens as filed in PubChem.
Rows were chosen to be rich in hits. Some 1.6% of all compounds tested hit in one or more screens of this group.
Pf gametocyte = late stage P. falciparum gametocyte viability inhibitors, primary screen, ATP luminescence, HTS; P. falciparum stage V gametocytes, 24 h; inhibition, % at 10.9 µM; 150,000 compounds, 0.065% hits; AID 743093, 2013;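 active = inhibition above the mean plus 3 SD of compounds within the control limits, set per campaign, cut at about 38% in these data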;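 note: 0% = DMSO wells and 100% = medium only without gametocytes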
Mdm2 ligase inh = MDM2-luciferase reporter signal enhancers, primary screen, MDM2 E3 ligase inhibitor project, cell-based, luminescence, 1536-well. signal enhancement, % at 5 µM. 210,000 compounds, 0.11% hits. cell-based MDM2 ubiquitination luciferase reporter, 2 h; 0 = plate control, 100 = twice control, blank-subtracted. E3 ubiquitin-protein ligase Mdm2 (Homo sapiens), Q00987;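 active = signal enhancement of 30% or more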;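 note: luminescence tracks abundance of the self-degrading MDM2-luciferase fusion protein; higher signal means inhibition of MDM2 E3 ligase activity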
Target sequence (Q00987 whole entry, looked up, the tested form may be a part): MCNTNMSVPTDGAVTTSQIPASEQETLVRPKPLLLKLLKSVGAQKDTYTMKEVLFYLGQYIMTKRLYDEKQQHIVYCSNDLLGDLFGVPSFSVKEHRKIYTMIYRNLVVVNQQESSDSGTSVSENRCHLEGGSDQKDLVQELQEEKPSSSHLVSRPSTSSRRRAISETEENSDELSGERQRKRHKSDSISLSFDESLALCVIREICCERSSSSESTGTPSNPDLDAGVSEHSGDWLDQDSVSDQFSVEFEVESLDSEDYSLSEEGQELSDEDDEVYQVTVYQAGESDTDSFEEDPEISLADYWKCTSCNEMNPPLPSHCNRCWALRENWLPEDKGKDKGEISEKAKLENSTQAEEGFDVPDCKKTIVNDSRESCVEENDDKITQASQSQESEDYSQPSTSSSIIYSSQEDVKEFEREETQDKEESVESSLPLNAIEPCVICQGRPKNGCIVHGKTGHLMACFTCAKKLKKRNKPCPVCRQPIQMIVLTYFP
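System: stable MDM2–luciferase fusion reporter cells / Input: 2000 cells seeded into each well / Schedule: 4 h settle plus 2 h compound, 37 °C / Compound: single-point 5 µM / Buffer or medium: cells held in DMEM / Benchmarks: control and blank well means / Evaluation: percent signal gain over controls, blank-subtracted / Measured by: luciferase luminescence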
zVAD death inh = inhibitors of zVAD-triggered necroptosis, primary screen, L929 cells. L929 zVAD necroptosis rescue, ATP luminescence, 24 h; with zVAD 60 µM. viability rescue, % at 10 µM. 220,000 compounds, 0.38% hits;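 active = activation, scaled between plate controls, above about 75%, limit read from the data; inactive = activation under that limit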;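 note: 0% = zVAD with DMSO and 100% = DMSO alone without zVAD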
Wee1 degr inh = Wee1 degradation inhibitors, primary screen, cell-based, HeLa, Wee1K328M-luciferase, luminescence; 220,000 compounds, 1.2% hits; reporter increase, % at 5 µM; HeLa Luc-Wee1K328M stability; 100% = proteasome inhibitor MG132 effect;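 active = activation above the mean of all tested compounds plus 3 SD, set per screening run, cut at about 8.8% in these data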;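 note: cells exposed to compound for 20 h before luminescence read; 0% = DMSO alone and 100% = MG132 at 30 µM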
TNF death inh = inhibitors of TNF-alpha triggered necroptosis, primary screen, cell-based, Jurkat FADD-/-, single concentration. Jurkat FADD-/- TNF necroptosis rescue, ATP luminescence, 24 h; 0 = TNF only, 100 = no-TNF cells. activation (protection from cell death), % at 10 µM. 220,000 compounds, 0.068% hits. AID 463075, 2010;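 active = activation, meaning protection from cell death, of at least 50% relative to plate controls; inactive = activation below 50%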;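 note: necroptosis triggered by 40 ng/mL TNF-alpha added together with compound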
Numbers without * were called inactive; · = no result given; ! = not confirmed by another sample.

SMILES | Pf gametocyte | Mdm2 ligase inh | zVAD death inh | Wee1 degr inh | TNF death inh
Cc1cccc(NC(=O)CSc2nc(N)c(NC(=O)c3cccs3)c(=O)[nH]2)c1 | · | · | · | 9.3* | 0.7
O=C1OC(c2ccccc2)=C/C1=C/N1CCOCC1 | -5.4 | -0.4 | -0.9 | 1.3 | -1.2
COC(=O)C1=C(C)N(c2ccc(OC)c(OC)c2)C(=O)/C1=C\c1ccco1 | -6.1 | -2.8 | 0.6 | 8.9* | -0.2
Cn1c(CNC(=O)c2ccco2)nnc1SCC(=O)N1c2ccccc2Sc2ccccc21 | -31.9 | 30.0* | -0.1 | 0.6 | -2.2
Cn1c(CNC(=O)c2ccco2)nnc1SCC(=O)Nc1cccc(Br)c1 | 14.5 | -8.7 | -0.2 | 1.1 | 0.4
CN1CCN(c2nc(-c3cccnc3)nc3ccccc23)CC1 | -29.1 | 0.2 | 1.0 | -0.7 | 0.4
O=C(c1ccc([N+](=O)[O-])cc1)N1CCSC1c1ccccc1Cl (centres undefined) | 8.8 | -9.5 | -0.7 | -1.6 | 50.9*
CC(O)C(=O)NCCOCCOCCNC(=O)C(C)O (centres undefined) | · | -1.3 | -0.4 | 9.5* | 1.8
CCOC(=O)CC1CCCCN1Cc1cn(C)nc1-c1ccc2c(c1)OCCO2 (centres undefined) | 41.6* | -1.8 | 0.1 | -1.6 | 2.0
Cc1ccc(C(=O)Nc2cnc3ccccc3c2)cc1 | · | -15.5 | -0.2 | -3.7 | -0.6
COc1ccc(/C=C/C(=O)c2ccc(O)cc2)cc1 | · | -8.1 | -0.2 | -0.9 | 1.3
Cc1nc2ccc(N=NC3=C(O)CC(C)(C)CC3=O)cc2s1 | · | -12.1 | 1.4 | 1.1 | 1.0
Clc1ccc(OCc2cn3ccccc3n2)c2ncccc12 | -35.9 | 5.7 | 12.0 | 9.9* | -0.7
O=C(NCC(=O)N1CCCCCC1)c1ccc(Cl)cc1 | 2.1 | · | · | · | ·
CC(C)CCNC(=O)NC(=O)COc1ncnc2sccc12 | · | -17.1 | 0.9 | 2.9 | -3.0
CC1CCCCC1NC(=O)CCCn1c(=S)[nH]c2ccccc2c1=O (centres undefined) | 6.7 | -1.8 | 3.8 | -0.2 | 0.3
NS(=O)(=O)c1ccc(CCNC(=O)CSc2nc3ccsc3c(=O)n2CC2CCC(C(=O)O)CC2)cc1 (centres undefined) | -17.1 | -3.2 | 0.9 | 10.7* | 1.4
CCn1c(COc2ccccc2C)nnc1SCC(=O)CC(=O)Nc1ccccc1 | -17.9 | -5.9 | -0.3 | 11.9* | -0.8
CCOc1ccc(NS(=O)(=O)c2ccc3[nH]cc(C(=O)N(CC)CC)c(=O)c3c2)cc1 | -16.0 | -4.5 | 5.7 | 16.7* | 0.4
CC(=O)N(C)c1ccc(NC(=O)Nc2ccccc2C)cc1 | -18.4 | -32.1 | 6.0 | 3.2 | -2.5
Cc1ccn2cc(C(=O)Nc3nnc(C)s3)nc2c1 | · | -15.8 | 2.6 | 8.9* | 0.2
COc1ccc(CC2(CO)CCN(Cc3ccc(NC(C)=O)cc3)CC2)cc1 | 14.8 | -12.3 | 0.1 | -1.7 | 1.7
O=C(c1ccco1)N(c1ccccn1)c1ccccn1 | 4.9 | -10.6 | -0.1 | -2.6 | 0.0
O=C(Cn1ncc(Cl)c(Cl)c1=O)NCC1CCCCC1 | 22.1 | 79.6* | -1.5 | -0.3 | -13.4
Nc1cc(=O)[nH]c(SCC(=O)Nc2ccc3c(c2)CCC3)n1 | -0.8 | -7.0 | 1.3 | 9.6* | 0.6
SMILES | Pf gametocyte | Mdm2 ligase inh | zVAD death inh | Wee1 degr inh | TNF death inh
Cc1ccc(-c2cc(C(=O)N/N=C/c3cccnc3)n[nH]2)o1 | · | -3.3 | 1.7 | -1.5 | -0.3
O=C1OC(c2ccccc2)=C/C1=C\N1CCOCC1 | · | -1.5 | 0.2 | 27.0* | 1.3
CCC(C)NC(=O)c1ccccc1NC(=O)C(C)N(c1ccccc1)S(C)(=O)=O (centres undefined) | 2.2 | -8.0 | 0.2 | -1.2 | 0.9
CCN(CC)S(=O)(=O)c1cccc(C(=O)N[C@@H](C)c2nc3ccccc3[nH]2)c1 | · | -10.0 | 4.0 | 9.9* | 2.4
CCOC(=O)C/C(N)=N/NC(=O)c1ccc(Cl)cc1Cl | 14.0 | -7.9 | 0.4 | 10.8* | 0.3
O=C1COc2cccnc2N1 | -5.6 | -19.9 | 0.0 | 9.4*! | -1.6
Cc1ccc(S(=O)(=O)N2CCOCC2)cc1NC(=O)CN(C)C1CCS(=O)(=O)C1 (centres undefined) | -10.2 | · | -0.2 | 9.0* | 1.6
Cc1ccc(N=Nc2c(O)c3ccccc3[nH]c2=O)c(S(=O)(=O)N(C)C)c1 | · | -25.7 | 1.0 | -1.3 | -3.5
O=C1COc2ccccc2CN1 | -0.2 | 7.3 | 0.1 | 2.0 | -1.7
Cc1ccc(-n2[nH]c3c4c(ccc3c2=O)C(=O)c2ccccc2C4=O)cc1 | 61.3* | 12.8 | 1.7 | 2.4 | -0.1
COCCSc1nnc(NC(=O)C(C)(C)C)s1 | -12.1 | · | 0.0 | 8.8* | -0.3
CCN(CC)CCCNC(=O)CC1Sc2ccccc2NC1=O (centres undefined) | · | 12.3 | 0.2 | 1.5 | -1.4
Cc1cccc(Cn2c(=O)n(Cc3ccco3)c(=O)c3ccccc32)c1 | -2.5 | -12.0 | -1.2 | 10.2* | -2.0
O=C(Cn1c(-c2cscn2)nc2ccccc21)Nc1ccc2ccccc2c1 | · | -15.6 | -0.1 | 10.7* | -3.4
Cc1oc(-c2ccccc2F)nc1CS(=O)(=O)CC(=O)NCc1ccco1 | · | -12.1 | 1.4 | 9.2* | 0.9
CC1(C)CC2CC(C)(CN2C(=O)COC(=O)c2cc(Cl)cc(Cl)c2N)C1 (centres undefined) | · | -5.4 | 0.5 | -0.4 | -0.4
CC(NC(=O)c1ccc(Br)cc1Br)c1ccccc1 (centres undefined) | -6.9 | -0.4 | 0.8 | 0.9 | 1.2
O=C(C1COc2ccccc2O1)N1CCCC1 (centres undefined) | 4.0 | -11.2 | -0.6 | 0.0 | 2.1
Nc1nc(NC(=O)c2ccccc2)nn1-c1ccccc1 | 57.7* | -9.5 | · | -0.2 | -2.1
CCn1c(COc2ccc(OC)cc2)nc2ccccc21 | 6.8 | -7.5 | 0.4 | 8.8* | 0.6
N#Cc1c(F)cccc1N1CCOCC1 | · | -21.1 | 0.0 | -2.1 | 0.5
CC(NC(=O)c1cccc(S(=O)(=O)N(C)C)c1)c1nc2ccccc2[nH]1 (centres undefined) | 20.7 | -11.2 | 2.0 | 6.7 | 2.0
O=C1CC(c2cccc(Cl)c2)CC(O)=C1C=NC1CCCC1 (centres undefined) | 5.8 | 32.2* | 0.5 | -2.3 | 4.2
CN1CCN(C(=S)c2ccc(N(C)C)cc2)CC1 | · | 3.3 | -1.0 | 1.0 | -0.8
CCOc1ccccc1NC(=O)c1ccc(S(=O)(=O)N2CCOCC2)cc1 | · | · | -0.1 | 10.6* | 2.0
COc1ccc([N+](=O)[O-])cc1/C=N/NC(=O)CNC(=O)c1cccc(F)c1 | -10.6 | -3.9 | 1.1 | -0.7 | 1.1
Cc1ccc(Sc2ncnc3onc(C)c23)c(C)c1 | -34.7 | -7.7 | -1.5 | 9.1* | 1.0
O=C1CCCCC1C(Nc1ccc(Cl)cc1)c1ccccc1 (centres undefined) | · | -29.0 | 0.4 | 9.5* | -6.8
